These results are taken from ChEMBL document CHEMBL2417407, “Regioselective synthesis of phenanthrenes and evaluation of their anti-oxidant based anti-inflammatory potential” (Eur J Med Chem, 2013).

In brackets after ≈: the same amount, converted by molar mass.

Data set [1] relates to THP-1. Nature of the data set: Cytotoxicity against human THP1 cells assessed as cell viability at 100 uM after 24 hrs by CCK-8 assay relative to untreated control. The data set is classed as cell-based. The following applies: thp-1, 24 h. The method, boiled down:
(§1)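 THP-1 cells were seeded at 2 × 10⁵ cells/well and exposed to compound in serum-free medium for 24 h at 37 °C under 5% CO2. CCK-8 reagent was then added for 2 h and absorbance was read at 450 nm. Relative viability was calculated as absorbance of treated cells divided by absorbance of untreated cells. Triplicates, two independent experiments.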

In data set [2] the test system is THP-1. Nature of the data set: Cytotoxicity against human THP1 cells assessed as cell viability at 50 uM after 24 hrs by CCK-8 assay relative to untreated control. Particulars: thp-1, 24 h. The data set is classed as cell-based. The gist of the method: as §1
In data set [3] the test system is THP-1. Nature of the data set: Antiinflammatory activity in human THP1 cells assessed as inhibition of LPS-stimulated TNF-alpha release at 50 uM incubated for 1 hr prior to LPS challenge measured after 24 hrs by sandwich ELISA relative to untreated control. The data set is classed as functional. The gist of the method:
(§2)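 THP-1 cells were grown in RPMI 1640 with 10% heat-inactivated FBS, 1% non-essential amino acids, 1% glutamine, penicillin and streptomycin at 37 °C under 5% CO2. They were seeded at 2 × 10⁵ cells/well and pretreated with compound for 1 h in serum-free medium. LPS (E. coli O55:B5, 250 ng/mL) was then added for 24 h at 37 °C. Supernatant TNF-α was measured by sandwich ELISA, with LPS-stimulated cells taken as 0% inhibition. Triplicates, two independent experiments.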

The subject of data set [4] is THP-1. Nature of the data set: Cytotoxicity against human THP1 cells assessed as cell viability at 1 uM after 24 hrs by CCK-8 assay relative to untreated control. The data set is classed as cell-based. Particulars: thp-1, 24 h. The gist of the method: as §1
For data set [5], the system named is THP-1. Nature of the data set: Antiinflammatory activity in human THP1 cells assessed as inhibition of LPS-stimulated TNF-alpha release at 10 uM incubated for 1 hr prior to LPS challenge measured after 24 hrs by sandwich ELISA relative to untreated control. The format is functional. The method, boiled down: as §2
Data set [6] concerns THP-1. Nature of the data set: Antiinflammatory activity in human THP1 cells assessed as inhibition of LPS-stimulated TNF-alpha release at 100 uM incubated for 1 hr prior to LPS challenge measured after 24 hrs by sandwich ELISA relative to untreated control. The format is functional. The gist of the method: as §2
The nature of data set [7]: Antioxidant activity assessed as ABTS free radical scavenging activity after 1 min. The data set is classed as functional. The gist of the method:
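ABTS radical cation was generated from 7 mM ABTS stock and 2.45 mM potassium persulfate (final) left 16 h in the dark at room temperature. Working solution (1.0 mL) was added to the compound in methanol, giving final 1–100 µg/mL. Absorbance at 734 nm was read after exactly 1 min. Percent scavenging was calculated from absorbances as in the DPPH assay.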

Data set [8] deals with Radical scavenging activity. Nature of the data set: Antioxidant activity assessed as DPPH free radical scavenging activity after 30 mins. The data set is classed as functional. The gist of the method: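 Compound solution was mixed with 316 µM DPPH solution, giving final compound concentrations of 1, 5, 12.5, 25, 50 and 100 µg/mL. The mixture was shaken 1 min and incubated at 37 °C for 30 min. Absorbance was read at 517 nm and percent scavenging was calculated as [1 − (A1 − A2)/A0] × 100.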

Data set [9] concerns THP-1. Nature of the data set: Cytotoxicity against human THP1 cells assessed as cell viability at 10 uM after 24 hrs by CCK-8 assay relative to untreated control. The data set is classed as cell-based. The following applies: thp-1, 24 h. The gist of the method: as §1
The subject of data set [10] is THP-1. Nature of the data set: Antiinflammatory activity in human THP1 cells assessed as inhibition of LPS-stimulated TNF-alpha release at 1 uM incubated for 1 hr prior to LPS challenge measured after 24 hrs by sandwich ELISA relative to untreated control. The data set is classed as functional. The gist of the method:
as §2

Data set [11] concerns THP-1. Nature of the data set: Antiinflammatory activity in human THP1 cells assessed as inhibition of LPS-stimulated TNF-alpha release incubated for 1 hr prior to LPS challenge measured after 24 hrs by sandwich ELISA. The data set is classed as functional, cell-based. The gist of the method: as §2
Data set [12] is described as follows: Antioxidant activity assessed as galvinoxyl free radical scavenging activity after 20 mins. The data set is classed as functional.

For `COc1cc(/C=C/C(=O)CC(=O)/C=C/c2ccc(O)c(OC)c2)ccc1O` [CURCUMIN], the “fold change (FC)” value in the data set on THP-1 [1] was determined as 0.5; in the data set on THP-1 [2], 0.9; with THP-1 [4], 1.8; in the data set with THP-1 [9] it was 1.5. In addition, the inhibition at 50 µM in the data set on THP-1 [3] stood at 95.5%. For the same molecule, in the data set on THP-1 [5], the inhibition at 10 µM was 38%. Besides, the inhibition at 100 µM in the data set on THP-1 [6] came out at 102%. For the same molecule, the values for the IC50 in data set [7], in data set [8] and in [12] were 28.3 µg/mL (≈ 76.8 µM), 11.41 µg/mL (≈ 31 µM) and 17.03 µg/mL (≈ 46.2 µM), respectively. Moreover, in the data set on THP-1 [10], the inhibition at 1 µM turned out to be 1.5%. Also, in the data set on THP-1 [11], the inhibition entry is “Dose-dependent effect”.

Take `c1ccc2c(c1)ccc1ccccc12` [PHENANTHRENE]: the “fold change (FC)” value with THP-1 [1] is on record as 1.1; with THP-1 [2], 1.2; in the data set with THP-1 [4] it was 1.4; with THP-1 [9], 1.3. For the same molecule, the inhibition at 50 µM in the data set on THP-1 [3] came to 6%. For the same molecule, in the data set on THP-1 [5], the inhibition at 10 µM was determined as 0%. Also, in the data set with THP-1 [6], the inhibition at 100 µM was found to be 8.5%. Further, the IC50 in [7], in data set [8] and in data set [12] was over 100 µg/mL each time. The inhibition at 1 µM in the data set with THP-1 [10] amounted to 0%.

Turning to `c1ccc2c(c1)CCc1ccccc1-2`, the “fold change (FC)” value is 1.2 with THP-1 [1], 1.3 in the data set on THP-1 [2], 1.6 with THP-1 [4] and 1.5 in the data set on THP-1 [9]. Besides, the inhibition at 50 µM in the data set on THP-1 [3] was 5%. In addition, the inhibition at 10 µM with THP-1 [5] stood at 0%. Further, the inhibition at 100 µM in the data set with THP-1 [6] turned out to be 14.5%. Besides, the IC50 in data set [7], in data set [8] and in [12] was over 100 µg/mL throughout. The inhibition at 1 µM with THP-1 [10] stood at 0%.

As to `O=C1O[C@H]([C@@H](O)CO)C(O)=C1O` [ASCORBIC ACID], the IC50 stood at 29.17 µg/mL (≈ 166 µM) in data set [7], 15.12 µg/mL (≈ 85.8 µM) in data set [8] and 5.23 µg/mL (≈ 29.7 µM) in data set [12].

Turning to `COc1cc(O)c2c(c1)CCc1c-2ccc(OC)c1O`, the “fold change (FC)” value with THP-1 [1] was found to be 1.1; with THP-1 [2], 1.2; with THP-1 [4], 1.5; in the data set on THP-1 [9], 1.4. In the data set with THP-1 [3], the inhibition at 50 µM is 79%. Besides, the inhibition at 10 µM in the data set on THP-1 [5] turned out to be 30%. Moreover, in the data set on THP-1 [6], the inhibition at 100 µM was 94%. Further, the IC50 in data set [7] came out at 16.98 µg/mL (≈ 62.4 µM); in data set [8] it was 27.8 µg/mL (≈ 102 µM); in data set [12], 17.97 µg/mL (≈ 66 µM). Also, the inhibition at 1 µM in the data set on THP-1 [10] came to 9%. Further, the inhibition result in the data set with THP-1 [11] was “Dose-dependent effect”.

As to `COc1ccc2c(c1O)CCc1cc(O)cc(OC)c1-2`, the “fold change (FC)” value in the data set on THP-1 [1] came out at 1; with THP-1 [2], 1.2; in the data set on THP-1 [4], 1.3; in the data set on THP-1 [9] it was 1.3. Moreover, the inhibition at 50 µM with THP-1 [3] was 70%. Also, the inhibition at 10 µM in the data set with THP-1 [5] came out at 31%. In the data set with THP-1 [6], the inhibition at 100 µM was 83%. The IC50 amounted to 15.62 µg/mL (≈ 57.4 µM) in data set [7], 32.5 µg/mL (≈ 119 µM) in data set [8] and 17.04 µg/mL (≈ 62.6 µM) in [12]. Also, the inhibition at 1 µM in the data set with THP-1 [10] was 19.5%. Moreover, the inhibition entry in the data set on THP-1 [11] is “Dose-dependent effect”.

For the molecule `Cc1cc(C(C)(C)C)c(O)c(C(C)(C)C)c1` [BUTYLATED HYDROXYTOLUENE], the IC50 amounted to 36.11 µg/mL (≈ 164 µM) in data set [7], 31.51 µg/mL (≈ 143 µM) in [8] and 43.7 µg/mL (≈ 198 µM) in [12].

As to `COc1cc2c(c(OC)c1O)-c1ccc(O)cc1CC2` [FLAVANTHRIDIN], the “fold change (FC)” value worked out at 1.2 with THP-1 [1], 1.3 with THP-1 [2], 1.4 with THP-1 [4] and 1.4 in the data set on THP-1 [9]. Moreover, in the data set on THP-1 [3], the inhibition at 50 µM is 47%. Also, in the data set on THP-1 [5], the inhibition at 10 µM worked out at 17.5%. Besides, the inhibition at 100 µM in the data set with THP-1 [6] is 64%. Besides, the IC50 in data set [7] came out at 11.72 µg/mL (≈ 43 µM); in data set [8] it was 10.28 µg/mL (≈ 37.8 µM); in data set [12] it was 11.66 µg/mL (≈ 42.8 µM). The inhibition at 1 µM with THP-1 [10] was determined as 8%. In addition, in the data set with THP-1 [11], the inhibition entry was “Dose-dependent effect”.

Regarding `Oc1cc(O)c2c(c1)OC(c1ccc(O)c(O)c1)C(O)C2` (stereo unspecified) [CATECHIN], the 50% inhibitory concentration (IC50) worked out at 11.46 µg/mL (≈ 39.5 µM) in data set [7], 15.6 µg/mL (≈ 53.7 µM) in data set [8] and 18.03 µg/mL (≈ 62.1 µM) in data set [12].

Regarding `COc1cc2ccc3cc(O)ccc3c2c(OC)c1O`, the “fold change (FC)” value in the data set on THP-1 [1] came to 1; in the data set on THP-1 [2] it was 1.1; in the data set with THP-1 [4] it was 1.4; in the data set with THP-1 [9], 1.3. The inhibition at 50 µM in the data set with THP-1 [3] is 34%. Moreover, in the data set with THP-1 [5], the inhibition at 10 µM was 15.5%. Besides, in the data set on THP-1 [6], the inhibition at 100 µM amounted to 67.5%. Moreover, the figures for the 50% inhibitory concentration (IC50) in data set [7], in [8] and in data set [12] were 13.39 µg/mL (≈ 49.5 µM), 11.18 µg/mL (≈ 41.4 µM) and 11.79 µg/mL (≈ 43.6 µM), respectively. The inhibition at 1 µM with THP-1 [10] came to 3.5%. Besides, the inhibition entry in the data set on THP-1 [11] is “Dose-dependent effect”.
